The record followed here is ChEMBL document CHEMBL4145496, “In vitro antiplasmodial efficacy of synthetic coumarin-triazole analogs” (Eur J Med Chem, 2018).

In brackets after ≈: the same amount, converted by molar mass. Activity calls are given as the source filed them. No cut-off for these calls is given here.

The subject of data set [1] is Plasmodium falciparum. Kind of data set: Antimalarial activity against chloroquine-sensitive Plasmodium falciparum 3D7 erythrocytic stage after 48 hrs by Giemsa staining-based microscopic analysis. The settings on record: 3D7, 48 h. The format is functional, organism-based. In short, it runs like this: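 Parasites kept in human O+ erythrocytes in RPMI 1640 with HEPES, NaHCO3, L-glutamine, gentamicin and Albumax II, under 3% O2/4% CO2/93% N2 at 37 °C. DMSO stocks (1 mg/ml) diluted into gentamicin-free RPMI. Graded concentrations for 48 h at 37 °C, medium changed at 24 h, in triplicate. Parasites counted per about 4000 erythrocytes on Giemsa thin smears. IC50 taken from semi-log plots.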

A short description of data set [2]: Cytotoxicity against human HuH7 cells assessed as reduction in cell viability after 72 hrs by MTT assay. It counts as cell-based, Huh-7. In a few lines:
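Huh-7 monolayers grown in DMEM at 37 °C in 5% CO2. Cells seeded at about 20,000 per well and left 24 h, then given fresh medium containing 1, 10, 20, 30, 50 or 100 μg/mL compound for 72 h. Viability read by MTT, absorbance at 570 nm.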

In data set [3] the target is DNA gyrase (Escherichia coli) (UniProt P0AES6+P0AES4). In words: Inhibition of Escherichia coli DNA gyrase assessed as inhibition of enzyme-mediated supercoiling of relaxed pHOT1 DNA substrate at IC50 after 1 hr by ethidium bromide staining based agarose gel electrophoresis. It counts as protein-complex assay.

With `Cc1cc(=O)oc2cc(OCc3cn(-c4ccnc5cc(Cl)ccc45)nn3)ccc12`, the concentration for half-maximal inhibition (IC50) in data set [1] was found to be 10.6 µg/mL (≈ 25.3 µM). For the same compound, in data set [2], the 50% cytotoxic concentration (CC50) at 72 h is > 100 µg/mL.

Consider `Cc1cc(F)ccc1-n1cc(COc2ccc3c(C)cc(=O)oc3c2)nn1`, for which the IC50 in data set [1] amounted to 12.8 µg/mL (≈ 35 µM). The CC50 at 72 h in data set [2] is > 100 µg/mL.

On to `Cc1cc(=O)oc2cc(OCc3c[nH]nn3)ccc12`, for which half-maximal inhibition in data set [1] (IC50) was put at 1.82 µg/mL (≈ 7.06 µM). In addition, the CC50 at 72 h in data set [2] was > 100 µg/mL.

On to `Cc1cc(=O)oc2cc(OCc3cn(CCO)nn3)ccc12`, for which, in data set [1], the IC50 is 3.36 µg/mL (≈ 11.2 µM). In addition, the 50% cytotoxic concentration (CC50) at 72 h in data set [2] was > 100 µg/mL.

The compound `CC(=O)Nc1ccc(-n2cc(COc3ccc4c(C)cc(=O)oc4c3)nn2)cc1` yielded an IC50 in data set [1] of 4.16 µg/mL (≈ 10.7 µM). For the same compound, in data set [2], the CC50 at 72 h is > 100 µg/mL.

In the case of `Cc1cc(=O)oc2cc(OCc3cn(-c4ccccc4F)nn3)ccc12`, the half-inhibitory concentration (IC50) in data set [1] turned out to be 2.48 µg/mL (≈ 7.06 µM). For the same compound, the CC50 at 72 h in data set [2] is > 100 µg/mL.

`Cc1cc(=O)oc2cc(OCc3cn(-c4ccc(F)cc4F)nn3)ccc12` returned a half-maximal inhibitory concentration (IC50) in data set [1] of 15.4 µg/mL (≈ 41.7 µM). The CC50 at 72 h in data set [2] is > 100 µg/mL.

In data set [1], `Cc1cc(=O)oc2cc(OCc3cn(-c4ccc(F)cc4)nn3)ccc12` came in with a half-inhibitory concentration (IC50) of 6.43 µg/mL (≈ 18.3 µM). Besides, in data set [2], the cytotoxic concentration (CC50) at 72 h is > 100 µg/mL.

With `COC(=O)Cn1cc(COc2ccc3c(C)cc(=O)oc3c2)nn1`, the concentration for half-maximal inhibition (IC50) in data set [1] came to 3.3 µg/mL (≈ 10 µM). Moreover, in data set [2], the CC50 at 72 h was > 100 µg/mL.

In data set [1], `Cc1cc(=O)oc2cc(OCc3cn(Cc4ccccc4)nn3)ccc12` registered an IC50 of 6.4 µg/mL (≈ 18.4 µM). Moreover, the CC50 at 72 h in data set [2] was > 100 µg/mL.

In data set [1], `Cc1cc(C)cc(-n2cc(COc3ccc4c(C)cc(=O)oc4c3)nn2)c1` came in with an IC50 of 0.893 µg/mL (≈ 2.47 µM). For the same compound, the CC50 at 72 h in data set [2] is > 100 µg/mL. In addition, the inhibition entry in data set [3] was “Active”.

The compound `COc1ccc(-n2cc(COc3ccc4c(C)cc(=O)oc4c3)nn2)c(OC)c1` yielded an IC50 in data set [1] of 0.763 µg/mL (≈ 1.94 µM). Also, the CC50 at 72 h in data set [2] was > 100 µg/mL. Besides, in data set [3], the inhibition result was “Active”.

Take `Cc1cc(=O)oc2cc(OCc3cn(Cc4ccc([N+](=O)[O-])cc4)nn3)ccc12`: the IC50 in data set [1] is 2.23 µg/mL (≈ 5.68 µM). Further, the CC50 at 72 h in data set [2] was > 100 µg/mL.

`Cc1cc(=O)oc2cc(OCc3cn(-c4ccccc4[N+](=O)[O-])nn3)ccc12` registered an IC50 in data set [1] of 6.86 µg/mL (≈ 18.1 µM). The half-maximal cytotoxic concentration (CC50) at 72 h in data set [2] is > 100 µg/mL.

For the compound `Cc1ccc(-n2cc(COc3ccc4c(C)cc(=O)oc4c3)nn2)c(Cl)c1`, inhibition in data set [1] was half-maximal at 1.5 µg/mL (≈ 3.92 µM) (IC50). Further, the CC50 at 72 h in data set [2] is > 100 µg/mL. Besides, in data set [3], the inhibition entry is “Active”.

Compound `Cc1cc(=O)oc2cc(OCc3cn(-c4cccc(F)c4)nn3)ccc12` returned an IC50 in data set [1] of 9.46 µg/mL (≈ 26.9 µM). In addition, in data set [2], the half-maximal cytotoxic concentration (CC50) at 72 h is > 100 µg/mL.

In data set [1], `COc1cc(-n2cc(COc3ccc4c(C)cc(=O)oc4c3)nn2)cc(OC)c1OC` gave a concentration for half-maximal inhibition (IC50) of 11.1 µg/mL (≈ 26.1 µM). The cytotoxic concentration (CC50) at 72 h in data set [2] is > 100 µg/mL.

With `Cc1cc(=O)oc2cc(OCc3cn(-c4ccc(OC(F)(F)F)cc4)nn3)ccc12`, 5 µg/mL (≈ 12 µM) corresponded to half-maximal inhibition in data set [1] (IC50). Further, in data set [2], the CC50 at 72 h is > 100 µg/mL.

In the case of `Cc1cc(=O)oc2cc(OCc3cn(-c4ccc(Cl)cc4)nn3)ccc12`, the IC50 in data set [1] was 8.43 µg/mL (≈ 22.9 µM). The 50% cytotoxic concentration (CC50) at 72 h in data set [2] was > 100 µg/mL.

As to `Cc1cc(=O)oc2cc(OCc3cn(-c4ccccc4Cl)nn3)ccc12`, in data set [1], the midpoint of inhibition, the IC50, lay at 8.94 µg/mL (≈ 24.3 µM). For the same compound, the CC50 at 72 h in data set [2] is > 100 µg/mL.

In data set [1], `Cc1cc(=O)oc2cc(OCc3cn(-c4ccc(Oc5ccccc5)cc4)nn3)ccc12` gave a concentration for half-maximal inhibition (IC50) of 4.56 µg/mL (≈ 10.7 µM). For the same compound, the 50% cytotoxic concentration (CC50) at 72 h in data set [2] was > 100 µg/mL.

Compound `Cc1cc(=O)oc2cc(OCc3cn(-c4ccc(F)c(Cl)c4)nn3)ccc12` displayed an IC50 in data set [1] of 7.43 µg/mL (≈ 19.3 µM). For the same compound, the CC50 at 72 h in data set [2] was > 100 µg/mL.
